Laboratory results: ChEMBL document CHEMBL1127659, “In vitro and in vivo activities of reduced-size antagonists of luteinizing hormone-releasing hormone” (J Med Chem, 1994)
Converted amounts (≈) assume the structure as drawn. Where a SMILES comes first, the peptide text is derived from it. [ ]: non-standard residue; d: D form. The star is where a group is joined. Propanoyl(3-(4-F-phenyl)) = O=C(CCc1ccc(F)cc1)*; Propanoyl(3-(4-Cl-Ph)) = O=C(CCc1ccc(Cl)cc1)*; dPhe(4-Cl) = N[C@H](Cc1ccc(Cl)cc1)C(=O)O; Desaminotyrosyl = O=C(CCc1ccc(O)cc1)*; d1Nal = N[C@H](Cc1cccc2ccccc12)C(=O)O; d2Nal = N[C@H](Cc1ccc2ccccc2c1)C(=O)O; Lys(iPr) = CC(C)NCCCC[C@H](N)C(=O)O; NMeY = CN[C@@H](Cc1ccc(O)cc1)C(=O)O; d3Pal = N[C@H](Cc1cccnc1)C(=O)O; Nicotinoyl = O=C(c1cccnc1)*; X1 = O=C(Cc1ccc(O)cc1)*

Species on record: Rattus norvegicus
Assay: Percentage suppression of the LH in castrated rat after 2 hr of doing
Settings: not given
Work on `CCNC(=O)[C@@H]1CCCN1C(=O)[C@H](CCCN=C(N)N)NC(=O)[C@H](CC(C)C)NC(=O)[C@@H](Cc1c[nH]c2ccccc12)NC(=O)[C@H](Cc1ccc(O)cc1)NC(=O)[C@H](CO)NC(=O)[C@@H](Cc1c[nH]c2ccccc12)NC(=O)CCc1ccc(F)cc1` [listing 1 of 2 here] yielded a Supression of 88%.
`CCNC(=O)[C@@H]1CCCN1C(=O)[C@H](CCCN=C(N)N)NC(=O)[C@H](CC(C)C)NC(=O)[C@@H](CCCCNC(=O)c1cccnc1)NC(=O)[C@H](Cc1ccc(O)cc1)N(C)C(=O)[C@H](CO)NC(=O)[C@@H](Cc1c[nH]c2ccccc12)NC(=O)CCc1ccc(F)cc1` was tested, and the Supression was 90%.

Species on record: Rattus norvegicus
Assay: In vitro antagonistic potency against release of luteinizing hormone (LH) from cultured rat pituitary cells.
Format: functional
Settings: Pituitary gland cell, read-out: pA2 (converted)
Procedure, shortened: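 Cultured rat pituitary cells, agonist-stimulated LH release. pA2 is the negative log of the antagonist concentration that makes a 2-fold higher agonist concentration necessary to release LH. Compounds tested as TFA salts.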
Work on `CCNC(=O)[C@@H]1CCCN1C(=O)[C@H](CCCN=C(N)N)NC(=O)[C@H](CC(C)C)NC(=O)[C@@H](Cc1c[nH]c2ccccc12)NC(=O)[C@H](Cc1ccc(O)cc1)NC(=O)[C@H](CO)NC(=O)[C@@H](Cc1c[nH]c2ccccc12)NC(=O)CCc1ccc(F)cc1` [listing 2 of 2 here] yielded a Kb of 0.0389 nM.
`CCNC(=O)[C@@H]1CCCN1C(=O)[C@H](CCCN=C(N)N)NC(=O)[C@H](CC(C)C)NC(=O)[C@@H](Cc1ccc(O)cc1)NC(=O)[C@H](Cc1ccc(O)cc1)NC(=O)[C@H](CO)NC(=O)[C@@H](Cc1c[nH]c2ccccc12)NC(=O)CCc1ccc(F)cc1` was tested, and the Kb was 0.0316 nM.
`CCNC(=O)[C@@H]1CCCN1C(=O)[C@H](CCCN=C(N)N)NC(=O)[C@H](CC(C)C)NC(=O)[C@@H](Cc1c[nH]c2ccccc12)NC(=O)[C@H](Cc1ccc(O)cc1)NC(=O)[C@H](CO)NC(=O)[C@@H](Cc1c[nH]c2ccccc12)NC(=O)CCc1ccc(F)cc1F` gave a Kb of 0.0141 nM.
For `CCNC(=O)[C@@H]1CCCN1C(=O)[C@H](CCCN=C(N)N)NC(=O)[C@H](CC(C)C)NC(=O)[C@@H](Cc1c[nH]c2ccccc12)NC(=O)[C@H](Cc1ccc(O)cc1)NC(=O)[C@H](CO)NC(=O)[C@@H](Cc1ccc(O)cc1)NC(=O)CCc1ccc(F)cc1`, the Kb was 0.219 nM.
`CCNC(=O)[C@@H]1CCCN1C(=O)[C@H](CCCN=C(N)N)NC(=O)[C@H](CC(C)C)NC(=O)[C@@H](Cc1c[nH]c2ccccc12)NC(=O)[C@H](Cc1ccc(O)cc1)NC(=O)[C@H](CO)NC(=O)[C@H](Cc1c[nH]c2ccccc12)NC(=O)CCc1ccc(F)cc1` gave a Kb of 0.589 nM.
With `CCNC(=O)[C@@H]1CCCN1C(=O)[C@H](CCCCNC(C)C)NC(=O)[C@H](CC(C)C)NC(=O)[C@@H](CCCCNC(=O)c1cccnc1)NC(=O)[C@H](Cc1ccc(O)cc1)N(C)C(=O)[C@H](CO)NC(=O)[C@@H](Cc1cccc2ccccc12)NC(=O)CCc1ccc(F)cc1` the Kb was 0.00372 nM.
`CCNC(=O)[C@@H]1CCCN1C(=O)[C@H](CCCN=C(N)N)NC(=O)[C@H](CC(C)C)NC(=O)[C@@H](Cc1c[nH]c2ccccc12)NC(=O)[C@H](Cc1ccc(O)cc1)NC(=O)[C@@H]1CCCN1C(=O)[C@@H](Cc1c[nH]c2ccccc12)NC(=O)CCc1ccc(F)cc1` was tested, and the Kb was 21.4 nM.
In the case of `CCNC(=O)[C@@H]1CCCN1C(=O)[C@H](CCCN=C(N)N)NC(=O)[C@H](CC(C)C)NC(=O)[C@@H](Cc1c[nH]c2ccccc12)NC(=O)[C@H](Cc1ccc(O)cc1)N(C)C(=O)[C@H](CO)NC(=O)[C@@H](Cc1c[nH]c2ccccc12)NC(=O)CCc1ccc(F)cc1`, the Kb is reported as 0.00708 nM.
`CCNC(=O)[C@@H]1CCCN1C(=O)[C@H](CCCN=C(N)N)NC(=O)[C@H](CC(C)C)NC(=O)[C@@H](Cc1c[nH]c2ccccc12)NC(=O)[C@H](Cc1ccc(O)cc1)NC(=O)[C@H](CO)NC(=O)[C@H](Cc1c[nH]c2ccccc12)NC(=O)CCc1ccc(O)cc1` (Desaminotyrosyl-WSY[dW]LRP-NHEt) was tested, and the Kb was 15.5 nM.
`CCNC(=O)[C@@H]1CCCN1C(=O)[C@H](CCCN=C(N)N)NC(=O)[C@H](CC(C)C)NC(=O)[C@@H](Cc1c[nH]c2ccccc12)NC(=O)[C@H](Cc1ccc(O)cc1)NC(=O)[C@H](CO)NC(=O)[C@H](Cc1c[nH]c2ccccc12)NC(=O)Cc1ccc(O)cc1` (X1-WSY[dW]LRP-NHEt) gave a Kb of 44.7 nM.
For `CCNC(=O)[C@@H]1CCCN1C(=O)[C@H](CCCN=C(N)N)NC(=O)[C@H](CC(C)C)NC(=O)[C@@H](Cc1c[nH]c2ccccc12)NC(=O)[C@H](Cc1ccc(O)cc1)NC(=O)[C@H](CO)NC(=O)[C@H](Cc1ccc(O)cc1)NC(=O)CCc1ccc(Cl)cc1` ({Propanoyl(3-(4-Cl-Ph))}-YSY[dW]LRP-NHEt), the Kb was 0.851 nM.
In the case of `CCNC(=O)[C@@H]1CCCN1C(=O)[C@H](CCCN=C(N)N)NC(=O)[C@H](CC(C)C)NC(=O)[C@@H](Cc1c[nH]c2ccccc12)NC(=O)[C@H](Cc1ccc(O)cc1)NC(=O)[C@H](CO)NC(=O)[C@@H](Cc1ccc(O)cc1)NC(=O)CCc1ccc(Cl)cc1` ({Propanoyl(3-(4-Cl-Ph))}-[dY]SY[dW]LRP-NHEt), the Kb is reported as 0.0832 nM.
With `CC(C)C[C@H](NC(=O)[C@@H](CCCCNC(=O)c1cccnc1)NC(=O)[C@H](Cc1ccc(O)cc1)N(C)C(=O)[C@H](CO)NC(=O)[C@@H](Cc1cccc2ccccc12)NC(=O)CCc1ccc(F)cc1)C(=O)N[C@@H](CCCCNC(C)C)C(=O)N1CCC[C@H]1C(=O)N[C@H](C)C(N)=O` ({Propanoyl(3-(4-F-phenyl))}-[d1Nal]S[NMeY][dK](Nicotinoyl)L[Lys(iPr)]P[dA]-NH2) [listing 1 of 2 here] the Kb was 0.00741 nM.

Species on record: Rattus norvegicus
Assay: Effective dose required for maximal release of histamine from rat peritoneal mast cells
Format: functional
Settings: read-out: ED50 (the source's name)
Procedure, shortened: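 Rat peritoneal mast cells; histamine release measured. ED50 is the antagonist dose giving 50% of maximal histamine release, in micrograms per milliliter. All compounds tested as TFA salts.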
In the case of `CCNC(=O)[C@@H]1CCCN1C(=O)[C@H](CCCN=C(N)N)NC(=O)[C@H](CC(C)C)NC(=O)[C@@H](CCCCNC(=O)c1cccnc1)NC(=O)[C@H](Cc1ccc(O)cc1)N(C)C(=O)[C@H](CO)NC(=O)[C@@H](Cc1c[nH]c2ccccc12)NC(=O)CCc1ccc(F)cc1`, the EC50 is reported as under 0.1 µg/mL.
With `CC(=O)N[C@H](Cc1ccc2ccccc2c1)C(=O)N[C@H](Cc1ccc(Cl)cc1)C(=O)N[C@H](Cc1cccnc1)C(=O)N[C@@H](CO)C(=O)N(C)[C@@H](Cc1ccc(O)cc1)C(=O)N[C@H](CCCCNC(=O)c1cccnc1)C(=O)N[C@@H](CC(C)C)C(=O)N[C@@H](CCCCNC(C)C)C(=O)N1CCC[C@H]1C(=O)N[C@H](C)C(N)=O` (Ac-[d2Nal][dPhe(4-Cl)][d3Pal]S[NMeY][dK](Nicotinoyl)L[Lys(iPr)]P[dA]-NH2) the EC50 was 10 µg/mL (≈ 6.51 µM).
`CC(C)C[C@H](NC(=O)[C@@H](CCCCNC(=O)c1cccnc1)NC(=O)[C@H](Cc1ccc(O)cc1)N(C)C(=O)[C@H](CO)NC(=O)[C@@H](Cc1cccc2ccccc12)NC(=O)CCc1ccc(F)cc1)C(=O)N[C@@H](CCCCNC(C)C)C(=O)N1CCC[C@H]1C(=O)N[C@H](C)C(N)=O` ({Propanoyl(3-(4-F-phenyl))}-[d1Nal]S[NMeY][dK](Nicotinoyl)L[Lys(iPr)]P[dA]-NH2) [listing 2 of 2 here] showed an EC50 of 10.3 µg/mL (≈ 7.84 µM).
